Measured values: publication PMC4059252 (Journal of Medicinal Chemistry, 2014)

Test: Metal cation competition
Assay type: physicochemical
Summary of the method: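 200 μM ligand (1 mL) was labelled with 30–50 μCi neutralised 89Zr for 1 h at room temperature, and complete labelling was confirmed by radio-TLC. 200 μL aliquots were mixed with 200 μL 1 mM metal salt (e.g. CoCl2) at pH 7.4 and incubated at 37 °C with agitation. Radio-TLC at 1 h, 1, 5, 7 d gave % intact complex. Mean and SD from two experiment sets.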

SMILES: CC(=O)N(O)CCCCCNC(=O)CCC(=O)N(O)CCCCCNC(=O)CCC(=O)N(O)CCCCCN [DFO, desferrioxamine B]
- ^89Zr^4+ released (after 7 days of incubation with FeCl3): > 50%
- ^89Zr^4+ released (in the presence of Ga^3+): ~9%
